Experiments:
Glycine max [1] = experiment: Phytotoxicity against Glycine max (soybean) plant assessed as growth inhibition at 150 g of active ingredient/ha administered using post-emergence treatment measured 30 days post treatment protocol under greenhouse conditions; type: organism-based; details: in vivo, other, 720 h
Method in brief: (§1)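 Compounds were formulated as 100 g/L emulsified concentrates in DMF with TW-80 as emulsifier, then diluted with water to the required concentration. They were applied postemergence to pot-grown plants in a greenhouse. The soil was clay, pH 6.5, with 1.6% organic matter, 37.3% clay particles and CEC 12.1 mol/kg. Sulfentrazone served as the reference control.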

Amaranthus retroflexus [2] = experiment: Herbicidal activity against Amaranthus retroflexus assessed as growth inhibition at 75 g of active ingredient/ha administered using post-emergence treatment measured 15 days post treatment protocol under greenhouse conditions; type: functional
Method in brief: (§2)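 Test agents were formulated as 100 g/L emulsified concentrates (DMF solvent, TW-80 emulsifier), diluted with water and sprayed postemergence on pot-grown weeds. Seeds were sown 1-3 cm deep in clay soil (pH 6.5, 1.6% organic matter, 37.3% clay, CEC […]) and grown at 15–30 °C in a greenhouse. Dicots were treated at the two-leaf stage. Untreated and DMF-treated plants served as controls. Activity was scored visually 15 days after treatment.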

Gossypium hirsutum [3] = experiment: Phytotoxicity against Gossypium hirsutum (cotton) plant assessed as growth inhibition at 450 g of active ingredient/ha administered using post-emergence treatment measured 30 days post treatment protocol under greenhouse conditions; type: organism-based; details: in vivo, other, 720 h; method in brief: as §1
Echinochloa crus-galli [4] = experiment: Herbicidal activity against Echinochloa crus-galli (barnyard grass) assessed as growth inhibition at 37.5 g of active ingredient/ha administered using post-emergence treatment measured 15 days post treatment protocol under greenhouse conditions; type: functional; method in brief: as §2
[5] = Phytotoxicity against Glycine max (soybean) plant assessed as growth inhibition at 75 g of active ingredient/ha administered using post-emergence treatment measured 30 days post treatment protocol under greenhouse conditions; type: organism-based; details: in vivo, read-out: GI; method in brief: as §1
Brassica juncea [6] = experiment: Herbicidal activity against Brassica juncea assessed as growth inhibition at 37.5 g of active ingredient/ha administered using post-emergence treatment measured 15 days post treatment protocol under greenhouse conditions; type: functional; method in brief: as §2
Brassica napus = experiment: Phytotoxicity against Brassica napus (oilseed rape) assessed as growth inhibition at 300 g of active ingredient/ha administered using post-emergence treatment measured 30 days post treatment protocol under greenhouse conditions; type: organism-based; details: in vivo, other, 720 h; method in brief: as §1
Senna tora [7] = experiment: Herbicidal activity against Senna tora assessed as growth inhibition at 150 g of active ingredient/ha administered using post-emergence treatment measured 15 days post treatment protocol under greenhouse conditions; type: functional; method in brief: as §2
Portulaca oleracea = experiment: Herbicidal activity against Portulaca oleracea assessed as growth inhibition at 37.5 g of active ingredient/ha administered using post-emergence treatment measured 15 days post treatment protocol under greenhouse conditions; type: functional; method in brief: as §2
Setaria viridis [8] = experiment: Herbicidal activity against Setaria viridis (green foxtail) assessed as growth inhibition at 150 g of active ingredient/ha administered using post-emergence treatment measured 15 days post treatment protocol under greenhouse conditions; type: functional; method in brief: as §2
Glycine max [9] = experiment: Phytotoxicity against Glycine max (soybean) plant assessed as growth inhibition at 450 g of active ingredient/ha administered using post-emergence treatment measured 30 days post treatment protocol under greenhouse conditions; type: organism-based; details: in vivo, other, 720 h; method in brief: as §1
Zea mays [10] = experiment: Phytotoxicity against Zea mays (maize) plant assessed as growth inhibition at 300 g of active ingredient/ha administered using post-emergence treatment measured 30 days post treatment protocol under greenhouse conditions; type: organism-based; details: in vivo, other, 720 h; method in brief: as §1
Chenopodium album [11] = experiment: Herbicidal activity against Chenopodium album assessed as growth inhibition at 75 g of active ingredient/ha administered using post-emergence treatment measured 15 days post treatment protocol under greenhouse conditions; type: functional; method in brief: as §2
Triticum aestivum [12] = experiment: Phytotoxicity against Triticum aestivum (wheat) plant assessed as growth inhibition at 450 g of active ingredient/ha administered using post-emergence treatment measured 30 days post treatment protocol under greenhouse conditions; type: organism-based; details: in vivo, other, 720 h; method in brief: as §1
Eclipta prostrata = experiment: Herbicidal activity against Eclipta prostrata assessed as growth inhibition at 75 g of active ingredient/ha administered using post-emergence treatment measured 15 days post treatment protocol under greenhouse conditions; type: functional; method in brief: as §2
Triticum aestivum [13] = experiment: Phytotoxicity against Triticum aestivum (wheat) plant assessed as growth inhibition at 150 g of active ingredient/ha administered using post-emergence treatment measured 30 days post treatment protocol under greenhouse conditions; type: organism-based; details: in vivo, other, 720 h; method in brief: as §1
Setaria viridis [14] = experiment: Herbicidal activity against Setaria viridis (green foxtail) assessed as growth inhibition at 75 g of active ingredient/ha administered using post-emergence treatment measured 15 days post treatment protocol under greenhouse conditions; type: functional; method in brief: as §2
Gossypium hirsutum [15] = experiment: Phytotoxicity against Gossypium hirsutum (cotton) plant assessed as growth inhibition at 150 g of active ingredient/ha administered using post-emergence treatment measured 30 days post treatment protocol under greenhouse conditions; type: organism-based; details: in vivo, other, 720 h; method in brief: as §1
Cerastium arvense [16] = experiment: Herbicidal activity against Cerastium arvense assessed as growth inhibition at 37.5 g of active ingredient/ha administered using post-emergence treatment measured 15 days post treatment protocol under greenhouse conditions; type: functional; method in brief: as §2
Echinochloa crus-galli [17] = experiment: Herbicidal activity against Echinochloa crus-galli (barnyard grass) assessed as growth inhibition at 75 g of active ingredient/ha administered using post-emergence treatment measured 15 days post treatment protocol under greenhouse conditions; type: functional; method in brief: as §2
Triticum aestivum [18] = experiment: Phytotoxicity against Triticum aestivum (wheat) plant assessed as growth inhibition at 300 g of active ingredient/ha administered using post-emergence treatment measured 30 days post treatment protocol under greenhouse conditions; type: organism-based; details: in vivo, other, 720 h; method in brief: as §1
Amaranthus retroflexus [19] = experiment: Herbicidal activity against Amaranthus retroflexus assessed as growth inhibition at 150 g of active ingredient/ha administered using post-emergence treatment measured 15 days post treatment protocol under greenhouse conditions; type: functional; method in brief: as §2
[20] = Phytotoxicity against Brassica napus (oilseed rape) assessed as growth inhibition at 75 g of active ingredient/ha administered using post-emergence treatment measured 30 days post treatment protocol under greenhouse conditions; type: organism-based; details: in vivo, read-out: GI; method in brief: as §1
Cerastium arvense [21] = experiment: Herbicidal activity against Cerastium arvense assessed as growth inhibition at 75 g of active ingredient/ha administered using post-emergence treatment measured 15 days post treatment protocol under greenhouse conditions; type: functional; method in brief: as §2
Zea mays [22] = experiment: Phytotoxicity against Zea mays (maize) plant assessed as growth inhibition at 450 g of active ingredient/ha administered using post-emergence treatment measured 30 days post treatment protocol under greenhouse conditions; type: organism-based; details: in vivo, other, 720 h; method in brief: as §1
Digitaria sanguinalis = experiment: Herbicidal activity against Digitaria sanguinalis (hairy crabgrass) assessed as growth inhibition at 150 g of active ingredient/ha administered using post-emergence treatment measured 15 days post treatment protocol under greenhouse conditions; type: functional; method in brief: as §2
Senna tora [23] = experiment: Herbicidal activity against Senna tora assessed as growth inhibition at 37.5 g of active ingredient/ha administered using post-emergence treatment measured 15 days post treatment protocol under greenhouse conditions; type: functional; method in brief: as §2
Brassica juncea [24] = experiment: Herbicidal activity against Brassica juncea assessed as growth inhibition at 75 g of active ingredient/ha administered using post-emergence treatment measured 15 days post treatment protocol under greenhouse conditions; type: functional; method in brief: as §2
Chenopodium album [25] = experiment: Herbicidal activity against Chenopodium album assessed as growth inhibition at 37.5 g of active ingredient/ha administered using post-emergence treatment measured 15 days post treatment protocol under greenhouse conditions; type: functional; method in brief: as §2
Senna tora [26] = experiment: Herbicidal activity against Senna tora assessed as growth inhibition at 75 g of active ingredient/ha administered using post-emergence treatment measured 15 days post treatment protocol under greenhouse conditions; type: functional; method in brief: as §2
Chenopodium album [27] = experiment: Herbicidal activity against Chenopodium album assessed as growth inhibition at 150 g of active ingredient/ha administered using post-emergence treatment measured 15 days post treatment protocol under greenhouse conditions; type: functional; method in brief: as §2

CCS(=O)(=O)Nc1cc(-n2nc(C)n(Cc3ccccc3/C(=N\OC)C(=O)OC)c2=O)c(F)cc1Cl
Activity (Glycine max [1]): Toxic
growth inhibition (GI) (Amaranthus retroflexus [2]): >80%
Activity (Gossypium hirsutum [3]): Toxic
growth inhibition (GI) (Echinochloa crus-galli [4]): <50%
inhibition at 720 h [5]: 60%
growth inhibition (GI) (Brassica juncea [6]): >80%
Activity (Brassica napus): Toxic
growth inhibition (GI) (Senna tora [7]): 100%
growth inhibition (GI) (Portulaca oleracea): 100%
growth inhibition (GI) (Setaria viridis [8]): 50%
Activity (Glycine max [9]): Toxic
Activity (Zea mays [10]): Toxic
growth inhibition (GI) (Chenopodium album [11]): >80%
Activity (Triticum aestivum [12]): Toxic
growth inhibition (GI) (Eclipta prostrata): >80%
Activity (Triticum aestivum [13]): Toxic
growth inhibition (GI) (Setaria viridis [14]): <50%
Activity (Gossypium hirsutum [15]): Toxic
growth inhibition (GI) (Cerastium arvense [16]): >80%
growth inhibition (GI) (Echinochloa crus-galli [17]): 50%
Activity (Triticum aestivum [18]): Toxic
growth inhibition (GI) (Amaranthus retroflexus [19]): 100%
inhibition at 720 h [20]: 80%
growth inhibition (GI) (Cerastium arvense [21]): 100%
Activity (Zea mays [22]): Toxic
growth inhibition (GI) (Digitaria sanguinalis): 50%
growth inhibition (GI) (Senna tora [23]): 50%
growth inhibition (GI) (Brassica juncea [24]): >80%
growth inhibition (GI) (Chenopodium album [25]): 50%
growth inhibition (GI) (Senna tora [26]): >80%
growth inhibition (GI) (Chenopodium album [27]): >80%

— ChEMBL document CHEMBL3046880, “Syntheses and herbicidal activities of novel triazolinone derivatives” (J Agric Food Chem, 2008)
